Reference: ChEMBL document CHEMBL5036358, “The Flavonoid Baicalein Negatively Regulates Progesterone Target Genes in the Uterus in Vivo” (J Nat Prod, 2022)
The source made the active and inactive calls. The calls are words filed in the database; no cut-off is given here.

Key:
Mus musculus [1] = assay: Inhibition of ZBTB16 expression in CD-1 mouse uterus at 1 mg/kg, ip for 7 days by Immunohistochemical staining method; assay type: functional, organism-based; conditions: time 7.0 day
How it was run: (§1)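 Ovariectomized CD-1 mice, 5 per group, dosed IP daily for 7 days: 10% DMSO vehicle, progesterone 1 mg/kg, baicalein 25 mg/kg, P4 1 mg/kg + baicalein 25 mg/kg, or P4 1 mg/kg + RU486 10 mg/kg. One uterine horn formalin-fixed, paraffin-embedded, cut at 5 μm. IHC: citrate antigen retrieval at 100 °C, primary antibody overnight at 4 °C, ABC/DAB, hematoxylin counterstain. For PCNA, the percentage of proliferating luminal epithelial cells was counted.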

[2] = Antiproliferative activity against CD-1 mouse uterine epithelial cell at 1 mg/kg, ip for 7 days by immunohistochemistry method; assay type: functional; conditions: time 7 day; how it was run: as §1
Mus musculus [3] = assay: Effect on GR expression in CD-1 mouse uterine stromal at 1 mg/kg, ip for 7 days by immunohistochemical staining analysis; assay type: functional, organism-based; conditions: Stroma, time 7.0 day; how it was run: as §1
[4] = Toxicity in CD-1 mouse assessed as effect on uterus weight at 25 mg/kg,ip for 7 days (Rvb= 0.033g); assay type: organism-based; conditions: in vivo, 168 h, time 7 day
[5] = Toxicity in CD-1 mouse assessed as effect on liver weight at 25 mg/kg, ip for 7 days (Rvb= 1.3 g); assay type: organism-based; conditions: in vivo, 168 h, time 7 day
Mus musculus [6] = assay: Effect on PR protein level in CD-1 mouse uterus at 1 mg/kg, ip for 7 days by immunohistochemical; assay type: functional, organism-based; conditions: time 7.0 day; how it was run: as §1
[7] = Toxicity in CD-1 mouse assessed as effect on glucose level at 25 mg/kg, ip for 7 days (Rvb=231.6 mg/dL); assay type: organism-based; conditions: in vivo, 168 h, time 7 day
[8] = Toxicity in CD-1 mouse assessed as effect on body weight at 25 mg/kg, ip for 7 days (Rvb= 30g); assay type: organism-based; conditions: in vivo, 168 h, time 7 day
[9] = Toxicity in CD-1 mouse assessed as effect on MG weight at 25 mg/kg, ip for 7 days (Rvb= 0.22g); assay type: organism-based; conditions: in vivo, 168 h, time 7 day
[10] = Toxicity in P4 induced CD-1 mouse assessed as effect on body weight at 10 mg/kg, ip for 7 days (Rvb= 30g); assay type: organism-based; conditions: in vivo, 168 h, time 7 day
Mus musculus [11] = assay: Effect on P4 induced PR protein level in CD-1 mouse uterus at 10 mg/kg, ip for 7 days by immunohistochemical staining method; assay type: functional, organism-based; conditions: time 7.0 day
[12] = Toxicity in P4 induced CD-1 mouse assessed as effect on MG weight at 10 mg/kg, ip for 7 days (Rvb= 0.22g); assay type: organism-based; conditions: in vivo, 168 h, time 7 day
[13] = Toxicity in P4 induced CD-1 mouse assessed as effect on uterus weight at 10 mg/kg,ip for 7 days (Rvb= 0.033g); assay type: organism-based; conditions: in vivo, 168 h, time 7 day
Mus musculus [14] = assay: Effect on P4 induced GR expression in CD-1 mouse uterine stroma at 10 mg/kg, ip for 7 days by immunohistochemical analysis; assay type: functional, organism-based; conditions: time 7.0 day
How it was run: (§2)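 Ovariectomized CD-1 mice (n=5/group) were dosed ip for 7 days with 10% DMSO, 1 mg/kg P4, 25 mg/kg compound, 1 mg/kg P4 plus 25 mg/kg compound, or 1 mg/kg P4 plus 10 mg/kg RU486. Uterine sections (5 μm) were processed with citrate retrieval and overnight 4 °C primary antibodies: GR 1:100; PR, HAND2 and ZBTB16 1:200. Staining used biotinylated secondary, ABC and DAB, and was assessed qualitatively.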

Mus musculus [15] = assay: Upregulation of P4 induced HAND2 expression in CD-1 mouse uterus at 10 mg/kg, ip for 7 days by immunohistochemical staining method; assay type: functional, organism-based; conditions: time 7.0 day
[16] = Toxicity in P4 induced CD-1 mouse assessed as effect on liver weight at 10 mg/kg, ip for 7 days (Rvb= 1.3 g); assay type: organism-based; conditions: in vivo, 168 h, time 7 day
[17] = Toxicity in P4 induced CD-1 mouse assessed as effect on glucose level at 10 mg/kg, ip for 7 days (Rvb=231.6 mg/dL); assay type: organism-based; conditions: in vivo, 168 h, time 7 day
Mus musculus [18] = assay: Effect on P4 induced GR expression in CD-1 mouse uterine luminal epithelium at 10 mg/kg, ip for 7 days by immunohistochemical analysis; assay type: functional, organism-based; conditions: Uterine lumen, time 7.0 day; how it was run: as §2
Mus musculus [19] = assay: Effect on P4 induced GR expression in CD-1 mouse uterine luminal epithelium at 25 mg/kg, ip for 7 days by immunohistochemical analysis; assay type: functional, organism-based; conditions: Uterine lumen, time 7.0 day; how it was run: as §2
Mus musculus [20] = assay: Inhibition of PR induced ZBTB16 expression in CD-1 mouse uterus at 25 mg/kg,ip for 7 days by Immunohistochemical staining method; assay type: functional, organism-based; conditions: time 7.0 day; how it was run: as §2
[21] = Toxicity in P4 induced CD-1 mouse assessed as effect on body weight at 25 mg/kg, ip for 7 days (Rvb= 30g); assay type: organism-based; conditions: in vivo, 168 h, time 7 day
Mus musculus [22] = assay: Upregulation of HAND2 expression in CD-1 mouse uterus at 25 mg/kg, ip for 7 days by immunohistochemical staining method; conditions: time 7.0 day
Progesterone receptor = molecular target: T1, Progesterone receptor (Homo sapiens, UniProt P06401); assay: Competitive inhibition of progesterone receptor (unknown origin) by fluorescence polarization based competition assay
T1 sequence (P06401 whole entry): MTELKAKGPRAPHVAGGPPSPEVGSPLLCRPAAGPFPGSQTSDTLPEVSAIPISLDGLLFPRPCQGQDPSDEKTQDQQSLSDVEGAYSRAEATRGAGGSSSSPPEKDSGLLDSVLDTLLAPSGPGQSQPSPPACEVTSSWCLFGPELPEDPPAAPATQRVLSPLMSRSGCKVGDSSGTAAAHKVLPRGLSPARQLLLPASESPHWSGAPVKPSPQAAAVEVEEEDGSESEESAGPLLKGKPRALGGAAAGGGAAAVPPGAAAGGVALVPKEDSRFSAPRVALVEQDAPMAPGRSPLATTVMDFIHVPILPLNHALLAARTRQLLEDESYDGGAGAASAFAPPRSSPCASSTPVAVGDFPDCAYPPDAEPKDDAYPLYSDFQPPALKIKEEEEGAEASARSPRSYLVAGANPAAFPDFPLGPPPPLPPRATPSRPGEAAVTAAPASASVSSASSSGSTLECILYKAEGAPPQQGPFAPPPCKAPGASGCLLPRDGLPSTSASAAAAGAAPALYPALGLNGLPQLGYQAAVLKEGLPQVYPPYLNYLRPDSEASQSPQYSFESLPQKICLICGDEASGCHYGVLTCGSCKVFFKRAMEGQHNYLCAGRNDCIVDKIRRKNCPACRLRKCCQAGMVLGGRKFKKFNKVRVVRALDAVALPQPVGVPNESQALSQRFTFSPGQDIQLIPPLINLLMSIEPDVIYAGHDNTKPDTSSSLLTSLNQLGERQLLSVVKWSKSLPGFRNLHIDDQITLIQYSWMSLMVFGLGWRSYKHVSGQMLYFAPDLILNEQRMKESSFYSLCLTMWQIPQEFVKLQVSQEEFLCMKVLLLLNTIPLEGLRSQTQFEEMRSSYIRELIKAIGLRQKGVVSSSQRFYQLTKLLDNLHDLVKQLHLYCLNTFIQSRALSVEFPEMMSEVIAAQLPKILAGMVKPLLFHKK

Mus musculus [23] = assay: Effect on GR expression in CD-1 mouse uterine luminal epithelium at 25 mg/kg, ip for 7 days by immunohistochemical analysis; assay type: functional, organism-based; conditions: Uterine lumen, time 7.0 day; how it was run: as §2
Mus musculus [24] = assay: Effect on PR protein level in CD-1 mouse uterus at 25 mg/kg, ip for 7 days by immunohistochemical staining method; assay type: functional, organism-based; conditions: time 7.0 day; how it was run: as §2
Mus musculus [25] = assay: Effect on P4 induced PR protein level in CD-1 mouse uterus at 25 mg/kg, ip for 7 days by immunohistochemical staining method; assay type: functional, organism-based; conditions: time 7.0 day; how it was run: as §2
[26] = Toxicity in P4 induced CD-1 mouse assessed as effect on uterus weight at 25 mg/kg,ip for 7 days (Rvb= 0.033g); assay type: organism-based; conditions: in vivo, 168 h, time 7 day
Mus musculus [27] = assay: Effect on GR expression in CD-1 mouse uterine stroma at 25 mg/kg, ip for 7 days by immunohistochemical analysis; assay type: functional, organism-based; conditions: time 7.0 day; how it was run: as §2
[28] = Toxicity in P4 induced CD-1 mouse assessed as effect on glucose level at 25 mg/kg, ip for 7 days (Rvb=231.6 mg/dL); assay type: organism-based; conditions: in vivo, 168 h, time 7 day
[29] = Toxicity in P4 induced CD-1 mouse assessed as effect on liver weight at 25 mg/kg, ip for 7 days (Rvb= 1.3 g); assay type: organism-based; conditions: in vivo, 168 h, time 7 day
Mus musculus [30] = assay: Upregulation of P4 induced HAND2 expression in CD-1 mouse uterus at 25 mg/kg, ip for 7 days by immunohistochemical staining method; assay type: functional, organism-based; conditions: time 7.0 day, in the assay text read “Downregulation” for “Upregulation”; how it was run: as §2
Mus musculus [31] = assay: Effect on P4 induced GR expression in CD-1 mouse uterine stroma at 25 mg/kg, ip for 7 days by immunohistochemical analysis; assay type: functional, organism-based; conditions: time 7.0 day; how it was run: as §2
Mus musculus [32] = assay: Inhibition of ZBTB16 expression in CD-1 mouse uterus at 25 mg/kg, ip for 7 days by Immunohistochemical staining method; assay type: functional, organism-based; conditions: time 7.0 day; how it was run: as §2
Glucocorticoid receptor = molecular target: T2, Glucocorticoid receptor (Homo sapiens, UniProt P04150); assay: Competitive inhibition of glucocorticoid receptor (unknown origin) by fluorescence polarization based competition assay
T2 sequence (P04150 whole entry): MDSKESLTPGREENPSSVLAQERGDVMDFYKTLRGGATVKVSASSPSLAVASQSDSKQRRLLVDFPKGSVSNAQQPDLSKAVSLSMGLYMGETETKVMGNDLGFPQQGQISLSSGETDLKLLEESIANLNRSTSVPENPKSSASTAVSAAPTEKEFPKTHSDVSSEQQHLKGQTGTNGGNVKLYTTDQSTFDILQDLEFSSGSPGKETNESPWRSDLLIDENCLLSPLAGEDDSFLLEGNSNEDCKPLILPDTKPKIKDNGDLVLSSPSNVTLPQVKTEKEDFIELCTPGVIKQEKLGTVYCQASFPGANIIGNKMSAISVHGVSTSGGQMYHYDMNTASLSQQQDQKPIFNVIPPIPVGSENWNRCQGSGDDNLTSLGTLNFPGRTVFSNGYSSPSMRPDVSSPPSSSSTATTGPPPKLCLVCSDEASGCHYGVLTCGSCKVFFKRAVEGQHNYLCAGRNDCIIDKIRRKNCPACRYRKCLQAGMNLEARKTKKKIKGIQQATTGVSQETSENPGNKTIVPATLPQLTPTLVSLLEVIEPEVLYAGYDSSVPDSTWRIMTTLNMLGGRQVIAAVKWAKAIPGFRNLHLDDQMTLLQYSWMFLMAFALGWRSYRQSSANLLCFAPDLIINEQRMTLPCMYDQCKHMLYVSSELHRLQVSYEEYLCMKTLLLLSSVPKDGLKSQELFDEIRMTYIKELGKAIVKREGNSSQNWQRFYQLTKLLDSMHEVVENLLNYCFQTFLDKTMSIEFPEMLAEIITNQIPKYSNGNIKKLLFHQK

[33] = Toxicity in P4 induced CD-1 mouse assessed as effect on MG weight at 25 mg/kg, ip for 7 days (Rvb= 0.22g); assay type: organism-based; conditions: in vivo, 168 h, time 7 day
[34] = Antiproliferative activity against CD-1 mouse uterine epithelial cell at 25 mg/kg, ip for 7 days by immunohistochemistry method; assay type: functional; conditions: time 7 day
How it was run: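 Ovariectomized CD-1 mice (n=5/group) received ip 10% DMSO vehicle, 1 mg/kg P4, 25 mg/kg compound, or P4 plus compound daily for 7 days. Formalin-fixed, paraffin 5 μm uterine sections underwent citrate antigen retrieval (100 °C, 30 min), then PCNA IHC (1:200, overnight 4 °C), ABC/DAB and hematoxylin counterstain. Read-out was the percentage of PCNA-positive luminal epithelial cells.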

CC(=O)[C@H]1CC[C@H]2[C@@H]3CCC4=CC(=O)CC[C@]4(C)[C@H]3CC[C@]12C [PROGESTERONE]
inhibition (Mus musculus [1]): inactive | Activity [2]: 7% | Activity (Mus musculus [3]): Active | Activity [4]: 0.021 g | Activity [5]: 1.4 g | Activity (Mus musculus [6]): inactive | Activity [7]: 209.4 mg/dL | Activity [8]: 30 g | Activity [9]: 0.24 g

CC#C[C@]1(O)CC[C@H]2[C@@H]3CCC4=CC(=O)CCC4=C3[C@@H](c3ccc(N(C)C)cc3)C[C@@]21C [MIFEPRISTONE]
Activity [10]: 29 g | Activity (Mus musculus [11]): inactive | Activity [12]: 0.17 g | Activity [13]: 0.021 g | Activity (Mus musculus [14]): Active | Activity (Mus musculus [15]): inactive | Activity [16]: 1.2 g | Activity [17]: 198.2 mg/dL | Activity (Mus musculus [18]): Active

O=c1cc(-c2ccccc2)oc2cc(O)c(O)c(O)c12 [BAICALEIN]
Activity (Mus musculus [19]): Active | inhibition (Mus musculus [20]): Active | Activity [21]: 30 g | Activity (Mus musculus [22]): inactive | IC50 (Progesterone receptor): 15 µM | Activity (Mus musculus [23]): inactive | Activity (Mus musculus [24]): inactive | Activity (Mus musculus [25]): inactive | Activity [4]: 0.026 g | Activity [5]: 1.4 g | Activity [26]: 0.024 g | Activity (Mus musculus [27]): inactive | Activity [7]: 196.2 mg/dL | Activity [28]: 179.8 mg/dL | Activity [8]: 30 g | Activity [29]: 1.2 g | Activity (Mus musculus [30]): Active | Activity (Mus musculus [31]): Active | inhibition (Mus musculus [32]): inactive | IC50 (Glucocorticoid receptor): 19 µM | Activity [9]: 0.26 g | Activity [33]: 0.23 g | Activity [34]: 47%
